Experiments:
MDA-MB-231 [1] = experiment: Cytotoxicity against human MDA-MB-231 cells; type: functional, cell-based
MDA-MB-231 [2] = experiment: Inhibition of human MDA-MB-231 cell migration after 4 days by scratch wound healing assay; type: functional, cell-based; conditions: MDA-MB-231, 96 h
Outline: (§1)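 Wounds were scratched through confluent cell monolayers with a floating pin tool, then compounds were added at concentrations chosen to avoid cytotoxicity. Plates were incubated 4 days at 37°C, then fixed and stained. Fluorescence in the wound area quantified wound closure, and IC50 for inhibition of wound healing was reported.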

4T1 [3] = experiment: Inhibition of cell migration of mouse 4T1 cells after 4 days by scratch wound healing assay; type: functional, cell-based; conditions: 4T1, 96 h; outline: as §1
4T1 [4] = experiment: Cytotoxicity against […] cells; type: functional, cell-based
[5] = Metabolic stability in mouse plasma assessed as half life; type: ADME, cell-free

IC50 (MDA-MB-231 [2]) [µM] | IC50 (4T1 [3]) [µM] | SMILES | IC50 (MDA-MB-231 [1]) [µM] | IC50 (4T1 [4]) [µM] | half-life [5] [min]
> 100 | > 100 | C/C(=C\[C@H](C)C(=O)CCCC1CC(=O)NC(=O)C1)[C@H](O)[C@@H](C)[C@H](O)[C@@H](O)/C=C/CC/C=C/C(=O)O | > 100 | > 100 | 
> 100 | > 100 | CO[C@@H](/C=C/CC/C=C/C(=O)O)[C@@H](O)[C@H](C)[C@@H](O)/C(C)=C/[C@H](C)C(=O)C[C@H](O)CC1CC(=O)NC(=O)C1 | > 100 | > 100 | 
> 100 | > 100 | C/C(=C\[C@@H](C)[C@H](O)C/C=C/CC/C=C/C(=O)O)[C@@H](O)[C@H](C)C(=O)CCCC1CC(=O)NC(=O)C1 | > 100 | > 100 | 
> 100 | > 100 | C/C(=C\[C@@H](C)CC/C=C/CC/C=C/C(=O)O)[C@H](O)[C@H](C)C(=O)C[C@H](O)CC1CC(=O)NC(=O)C1 | > 100 | > 100 | 
> 100 | > 100 | C/C(=C\[C@@H](C)[C@H](O)[C@@H](O)/C=C/CC/C=C/C(=O)O)[C@H](O)[C@H](C)C(=O)CCCC1CC(=O)NC(=O)C1 | > 100 | > 100 | 
> 100 | > 100 | CO[C@@H](/C=C/CC/C=C/C(=O)O)[C@@H](O)[C@H](C)/C=C(\C)[C@H](O)[C@H](C)C(=O)C[C@H](O)CC1CC(=O)NC(=O)C1 | > 100 | 20 | 
> 100 | > 100 | C/C(=C\[C@@H](C)CC/C=C/CC/C=C/C(=O)O)[C@@H](O)[C@H](C)C(=O)C[C@H](O)CC1CC(=O)NC(=O)C1 | > 100 | 81 | 
> 100 | > 100 | CO[C@H]1/C=C/CC/C=C/C(=O)O[C@H]([C@H](C)C(=O)/C=C/CC2CC(=O)NC(=O)C2)/C(C)=C\[C@@H](C)[C@@H]1O | > 100 | > 100 | 
> 100 | > 100 | C/C1=C/[C@@H](C)[C@H](O)C/C=C/CC/C=C/C(=O)O[C@@H]1[C@H](C)C(=O)CCCC1CC(=O)NC(=O)C1 | > 100 | > 100 | 
0.07 | > 0.33 | C/C1=C/[C@@H](C)CC/C=C/CC/C=C/C(=O)O[C@@H]1[C@H](C)C(=O)C[C@H](O)CC1CC(=O)NC(=O)C1 | 1 | 0.98 | 
> 100 | > 100 | C/C1=C/[C@@H](C)[C@H](O)[C@@H](O)/C=C/CC/C=C/C(=O)O[C@@H]1[C@H](C)C(=O)CCCC1CC(=O)NC(=O)C1 | > 100 | 44 | 
1.8 | 1.8 | CO[C@H]1/C=C/CC/C=C/C(=O)O[C@H]([C@H](C)C(=O)C[C@H](O)CC2CC(=O)NC(=O)C2)/C(C)=C\[C@@H](C)[C@@H]1O | 5.2 | 5.3 | 
> 100 | > 100 | C/C(=C\[C@@H](C)[C@H](O)C/C=C/CC/C=C/C(=O)O)[C@H](O)[C@H](C)C(=O)CCCC1CC(=O)NC(=O)C1 | > 100 | > 100 | 
> 100 | > 100 | C/C(=C\[C@H](C)C(=O)CCCC1CC(=O)NC(=O)C1)[C@H](O)[C@@H](C)[C@H](O)C/C=C/CC/C=C/C(=O)O | > 100 | > 100 | 
> 100 | > 100 | C/C(=C\[C@@H](C)[C@H](O)[C@@H](O)/C=C/CC/C=C/C(=O)O)[C@@H](O)[C@H](C)C(=O)CCCC1CC(=O)NC(=O)C1 | > 100 | > 100 | 
> 100 | > 100 | C/C1=C/[C@@H](C)[C@H](O)C/C=C/CC/C=C/C(=O)O[C@@H]1[C@H](C)C(=O)/C=C/CC1CC(=O)NC(=O)C1 | > 100 | 8.5 | 
> 100 | > 100 | C/C1=C/[C@@H](C)C[C@@H](O)/C=C/CC/C=C/C(=O)O[C@@H]1[C@H](C)C(=O)C[C@H](O)CC1CC(=O)NC(=O)C1 | 13 | 10 | 
> 100 | > 100 | C/C1=C/[C@@H](C)[C@H](O)C/C=C/CC/C=C/C(=O)O[C@@H]1[C@H](C)C(=O)C[C@H](O)CC1CC(=O)NC(=O)C1 | > 100 | > 100 | 
> 100 | > 100 | C/C1=C/[C@@H](C)[C@H](O)[C@@H](O)/C=C/CC/C=C/C(=O)O[C@@H]1[C@H](C)C(=O)/C=C/CC1CC(=O)NC(=O)C1 | 29 | 32 | 

SMILES | IC50 (MDA-MB-231 [2]) [µM] | IC50 (4T1 [3]) [µM] | IC50 (MDA-MB-231 [1]) [µM] | IC50 (4T1 [4]) [µM] | half-life [5] [min]
CO[C@@H](/C=C/CC/C=C/C(=O)O)[C@@H](O)[C@H](C)/C=C(\C)[C@@H](O)[C@H](C)C(=O)CCCC1CC(=O)NC(=O)C1 | > 100 | > 100 | > 100 | > 100 | 
CO[C@@H](/C=C/CC/C=C/C(=O)O)[C@@H](O)[C@H](C)C(O)/C(C)=C/[C@H](C)C(=O)CCCC1CC(=O)NC(=O)C1 (stereo partly drawn) | > 100 | > 100 | > 100 | > 100 | 
CO[C@@H](/C=C/CC/C=C/C(=O)O)[C@@H](O)[C@H](C)/C=C(\C)[C@H](O)[C@H](C)C(=O)CCCC1CC(=O)NC(=O)C1 [DORRIGOCIN A] | > 100 | > 100 | > 100 | > 100 | 
CO[C@H]1/C=C/CC/C=C/C(=O)O[C@H]([C@H](C)C(=O)CCCC2CC(=O)NC(=O)C2)/C(C)=C\[C@@H](C)[C@@H]1O [MIGRASTATIN] | 17 | 14 | 4.6 | 5.8 | 5
